Assay results as given in the array DNA melting data of Ke et al. (doi:10.1101/2024.01.08.574731).

Key:
[1] = melting temperature; fluorescence melt of hairpins on a sequencing array, two-state fit, raised by 9.35 °C to match UV melts; conditions: sodium 0.088 M
Summary of the method: (§1)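 To match UV melts, fitted temperatures were raised by 9.35 °C. These fits were bootstrapped two-state models that gave melting temperature and folding enthalpy, combined by inverse variance over four replicates. The input was normalised Cy3 fluorescence of library hairpins with annealed Cy3 and quencher oligos on a sequenced MiSeq flow cell, imaged in 50 mM Na-HEPES pH 8.0, 25 mM NaCl in 2.5 °C steps up to 60 °C.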

[2] = folding enthalpy; higher = less favourable; fluorescence melt of hairpins on a sequencing array, two-state fit; conditions: sodium 0.088 M
Summary of the method: as §1

Sequence | Tm [1] | folding enthalpy [2]
GTAAACGAAAGTTGCTAC ((((((....)))..))) | 29 °C | -9.49 kcal/mol
GGGCTACGAAAGTACCCC (((.(((....))).))) | 49.4 °C | -17.5 kcal/mol
GTAGCGCGAAAGCGATAC (((.(((....))).))) | 68 °C | -24.1 kcal/mol
GCCGTCGAAAGACGAGGC ((((((....)))..))) | 55.5 °C | -17.8 kcal/mol
GGGCCGACGAAAGTCCCC (((..(((....)))))) | 43.8 °C | -12 kcal/mol
GACACTGGAAACAGTGTC (((((((....))))))) | 66 °C | -37 kcal/mol
GCCCGAGGAAACCCGGGC (((((.(....).))))) | 60.6 °C | -40.6 kcal/mol
GTGACGGGAAACCACCAC (((..((....))..))) | 27.4 °C | -15.7 kcal/mol
GCGTGGGGAAACTCACGC (((((.(....).))))) | 61.4 °C | -42.9 kcal/mol
GATCCGCCCACGGATC ((((((....)))))) | 59.5 °C | -43.6 kcal/mol
GTAACGGGAAACTGTTGC (.(((.(....).))).) | 32.9 °C | -22.8 kcal/mol
CCAAAGAAATTTGG (((((....))))) | 30.9 °C | -8.79 kcal/mol
GTTAGCGGAAACGCTAAC (((((((....))))))) | 66.7 °C | -42.7 kcal/mol
GATCGCTAATGCGATC ((((((....)))))) | 67.1 °C | -31.4 kcal/mol
GATCAGGAGCTGATC ((((((...)))))) | 46.5 °C | -32.3 kcal/mol
GAATAGGGAAACCCATTC ((((.((....)).)))) | 29.5 °C | -17.1 kcal/mol
GATCAGCCACCTGATC ((((((....)))))) | 49.6 °C | -33.8 kcal/mol
GCGTCGTCGAAAGACCGC (((..(((....)))))) | 50.3 °C | -19.3 kcal/mol
GAACTCACGAAAGTGTTC (((..(((....)))))) | 29.2 °C | -14.3 kcal/mol
GCTGTAGGAAACTATAGC (((.(((....))).))) | 43.7 °C | -28.3 kcal/mol
GGGTTGGGAAACCAATCC ((.((((....)))).)) | 50.8 °C | -32.8 kcal/mol
GATTGTGGAAACACGATC (((.(((....))).))) | 48.1 °C | -31.7 kcal/mol
GATCCGGTCCCGGATC ((((((....)))))) | 65.3 °C | -35.4 kcal/mol

Sequence | Tm [1] | folding enthalpy [2]
GACCTCCGAAAGGAGTC (((.(((....)))))) | 49.2 °C | -15.3 kcal/mol
GGTCTCGAAAGAGGCACC ((((((....)))..))) | 39.1 °C | -14.5 kcal/mol
GCGATGCGAAAGCAAAGC ((..(((....)))..)) | 61 °C | -32.9 kcal/mol
GCATAGCGAAAGCTAAGC ((.((((....)))).)) | 51.2 °C | -16.2 kcal/mol
GCTTTCGAAAGAACAGC ((((((....))).))) | 36.8 °C | -23.7 kcal/mol
GGTCCTCCGAAAGGAACC (((..(((....)))))) | 32.9 °C | -13 kcal/mol
GCTCTAGGAAACTGGAGC ((((.((....)).)))) | 49.6 °C | -35.8 kcal/mol
GATCACCGAAAGGTCATC (((.(((....))).))) | 32.5 °C | -16.8 kcal/mol
GCGAAAATTCGC ((((....)))) | 47.8 °C | -18.6 kcal/mol
GATCGCGAAAGCGACATC ((((((....)))..))) | 32.1 °C | -8.3 kcal/mol
GCCTGACCGAAAGGTGGC (((..(((....)))))) | 51.2 °C | -23.4 kcal/mol
GATGTTGAAAAACATC ((((((....)))))) | 51.6 °C | -35.7 kcal/mol
GGACGCGAAAGCGTCTCC ((((((....)))..))) | 62.5 °C | -6.35 kcal/mol
GGGCTCGGAAACGAGCTC (.(((((....))))).) | 62.9 °C | -15 kcal/mol
GATCGGCCTTCCGATC ((((((....)))))) | 56.1 °C | -41.3 kcal/mol
GTACACGAAAGTGGTTAC ((((((....)))..))) | 30.5 °C | -10.7 kcal/mol
GATCCCGAAAGGGGATC ((((((....))).))) | 57.8 °C | -31.4 kcal/mol
GCCGCGCGAAAGCTAGGC (((..((....))..))) | 62.5 °C | -28.2 kcal/mol
GATCCCTCCAGGGATC ((((((....)))))) | 63.9 °C | -39.1 kcal/mol
GATCAGGCCCCTGATC ((((((....)))))) | 53.1 °C | -46.1 kcal/mol
GCTCAACGAAAGTTAAGC (((.(((....))).))) | 42 °C | -26.4 kcal/mol
GCGATGCGAAAGCCTGGC ((.(.((....)).).)) | 29.1 °C | -11.5 kcal/mol
GTGAGGCGAAAGCCCCAC (((.(((....))).))) | 53.8 °C | -22.8 kcal/mol

Sequence | Tm [1] | folding enthalpy [2]
GGAACCGAAAGGTTTTCC ((((((....)))..))) | 35.6 °C | -12.6 kcal/mol
GAATGGCGAAAGCCTTC (((.(((....)))))) | 41.1 °C | -11.9 kcal/mol
GGACGCGAAAGCGATCC ((((((....))).))) | 57.4 °C | -16.7 kcal/mol
GACGCGGGAAACCGCACC (..((((....))))..) | 32.2 °C | -8.05 kcal/mol
GTCGGAGGAAACTCCGGC (.(((((....))))).) | 58.5 °C | -30.5 kcal/mol
GATCAGCCGCTGATC ((((((...)))))) | 48.7 °C | -41 kcal/mol
GCGGACTCGAAAGAGCGC (((..(((....)))))) | 51 °C | -22.9 kcal/mol
GCTAACGAAAGTTCGAGC ((((((....)))..))) | 32.5 °C | -14.9 kcal/mol
GCTTCGCGAAAGCAAAGC ((((.((....)).)))) | 57.3 °C | -23.8 kcal/mol
GCAATGGGAAACCGTTGC ((((.((....)).)))) | 55 °C | -43.3 kcal/mol
GCTCTTCGAAAGAACAGC (((.(((....))).))) | 34.7 °C | -22.2 kcal/mol
GAGACCGGAAACGGCCTC (((.(((....))).))) | 50.8 °C | -28.1 kcal/mol
GATCTGGTCTCAGATC ((((((....)))))) | 53 °C | -43 kcal/mol
GCTTTGCGAAAGCACCGC ((..(((....)))..)) | 39.2 °C | -12.4 kcal/mol
GACCCGGGAAACCGGGCC (.(((((....))))).) | 53.3 °C | -12.6 kcal/mol
GTCCTCGGAAACGAGGGC (.(((((....))))).) | 62.3 °C | -30.3 kcal/mol
GCAGGCGGAAACACCTGC (((((.(....).))))) | 54.1 °C | -48.9 kcal/mol
GATGAAGGAAACTTCACC (.(((((....))))).) | 32.2 °C | -13.2 kcal/mol
GGATGTGCGAAAGCATCC (((..(((....)))))) | 45.8 °C | -17.6 kcal/mol
GTTCTGGGAAACTGGAAC ((((..(....)..)))) | 34.8 °C | -31.9 kcal/mol
GATCTAATGTAGATC ((((((...)))))) | 36.6 °C | -25.5 kcal/mol
GGCGGGTCGAAAGACGCC (((..(((....)))))) | 58 °C | -24.8 kcal/mol
CGGTCGGAAACGAGTCCG ((((((....)))..))) | 39.4 °C | -20.6 kcal/mol
